Results on 3 molecules are retold here after ChEMBL document CHEMBL4411269, “Required Immunoproteasome Subunit Inhibition Profile for Anti-Inflammatory Efficacy and Clinical Candidate KZR-616 ((2 S,3 R)- N-(( S)-3-(Cyclopent-1-en-1-yl)-1-(( R)-2-methyloxiran-2-yl)-1-oxopropan-2-yl)-3-hydroxy-3-(4-methoxyphenyl)-2-(( S)-2-(2-morpholinoacetamido)propanamido)propenamide)” (J Med Chem, 2018).

Molecules are shown by their SMILES. Calls of active or inactive are those of the source. The rule behind the calls is not given here.

The target of data set [1] is T1, Proteasome subunit beta type-8 (Homo sapiens, UniProt P28062).
T1 sequence (P28062 whole entry): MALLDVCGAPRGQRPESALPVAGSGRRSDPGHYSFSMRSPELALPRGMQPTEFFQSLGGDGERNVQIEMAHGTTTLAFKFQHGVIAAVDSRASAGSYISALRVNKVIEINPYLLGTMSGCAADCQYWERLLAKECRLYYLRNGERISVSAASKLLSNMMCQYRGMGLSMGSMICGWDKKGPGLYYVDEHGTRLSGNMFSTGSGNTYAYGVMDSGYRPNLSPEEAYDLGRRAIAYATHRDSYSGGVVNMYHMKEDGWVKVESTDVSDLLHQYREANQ
Briefly: Inhibition of LMP7 in human MOLT4 cells by ELISA. In kind it is cell-based.

Data set [2] can be described thus: Selectivity ratio of IC50 for MECL1 in mouse A20 cells to IC50 for MECL1 in human MOLT4 cells. In kind it is cell-based.
Data set [3] has as its system PBMC. Briefly: Antiinflammatory activity in human PBMC assessed as reduction in anti-CD3/CD28 antibody-stimulated TNF-alpha expression at 250 nM preincubated for 1 hr followed by anti-CD3/CD28 antibody stimulation measured after 24 hrs by ELISA. In kind it is functional, cell-based. The method in brief: (§1)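 Healthy-donor PBMC, thawed from cryopreservation, 250 000 cells/well in RPMI 1640/5% FBS. Pretreated 1 h at 37 °C with compound alone or combined (0.1% DMSO final), washed 4 times, then stimulated 24 h with anti-CD3 and anti-CD28 antibodies. TNFα and IFNγ in supernatants by electrochemiluminescent ELISA; expressed relative to DMSO-treated controls (n = 6).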

The subject of data set [4] is PBMC. Nature of the data set: Antiinflammatory activity in human PBMC assessed as reduction in anti-CD3/CD28 antibody-stimulated IFN-gamma expression at 250 nM preincubated for 1 hr followed by anti-CD3/CD28 antibody stimulation measured after 24 hrs by ELISA. Format: functional, cell-based. The procedure, abridged: as §1
For data set [5], the target named is T2, Proteasome subunit beta type-9 (Homo sapiens) (UniProt P28065).
T2 sequence (whole entry): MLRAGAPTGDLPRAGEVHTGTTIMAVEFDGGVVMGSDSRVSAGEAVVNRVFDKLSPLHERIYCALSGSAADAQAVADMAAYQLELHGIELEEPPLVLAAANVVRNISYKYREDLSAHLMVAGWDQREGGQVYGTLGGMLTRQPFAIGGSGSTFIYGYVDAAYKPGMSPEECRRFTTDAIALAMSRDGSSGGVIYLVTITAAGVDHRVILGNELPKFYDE
Briefly: Inhibition of LMP2 in human PBMC at 250 nM by ELISA. The procedure, abridged:
(§2)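 Cryopreserved healthy-donor human PBMC in RPMI 1640 with 5% heat-inactivated FBS, exposed to compound (0.1% DMSO final) for 1 h at 37 °C, 5% CO2, then washed. Subunit-specific active-site occupancy read by ProCISE: biotinylated active-site probe binding, denaturation, streptavidin capture, subunit-specific antibody and HRP chemiluminescence. Signal normalized to protein and expressed relative to DMSO controls.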
A general note: An ELISA detects its analyte on a solid surface through an enzyme-linked reagent.

For data set [6], the system named is PBMC. Nature of the data set: Antiinflammatory activity in human PBMC assessed as reduction in anti-CD3/CD28 antibody-stimulated TNF-alpha expression at 250 nM preincubated for 1 hr followed by anti-CD3/CD28 antibody stimulation measured after 24 hrs in presence of KZR-504 by ELISA. Format: functional, cell-based. The method in brief:
as §1

Data set [7] concerns PBMC. Briefly: Antiinflammatory activity in human PBMC assessed as reduction in LPS-stimulated TNF-alpha expression at 125 nM preincubated for 1 hr followed by LPS stimulation measured after 24 hrs by ELISA. In kind it is functional, cell-based. The procedure, abridged:
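Cryopreserved healthy-donor PBMC in RPMI 1640 with 5% heat-inactivated FBS, 250 000 cells/well. Compound (0.1% DMSO final) for 1 h at 37 °C, 5% CO2, then 4 washes with medium. Stimulated with 1 μg/mL LPS for 24 h; supernatant TNFα, IL-6 and IL-12/23p40 by electrochemiluminescent immunoassay. Mean level relative to DMSO controls, n = 6.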

The subject of data set [8] is PBMC. Nature of the data set: Antiinflammatory activity in human PBMC assessed as reduction in anti-CD3/CD28 antibody-stimulated IFN-gamma expression at 125 nM preincubated for 1 hr followed by anti-CD3/CD28 antibody stimulation measured after 24 hrs by ELISA. In kind it is functional, cell-based. The method in brief: as §1
The subject of data set [9] is Mus musculus. Nature of the data set: In vivo inhibition of LMP7 in Balb/c mouse splenocytes at 20 mg/kg, iv followed by dosing repeat on day 6, 8, 11, 13 and 15 and measured on 1 hr post last dose. Format: functional, organism-based. The method in brief: (§3)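 BALB/c mice dosed iv bolus in 10% sulfobutyl ether−β-cyclodextrin/10 mM sodium citrate pH 3.5; tissues taken 1 h after administration. Splenocytes strained and red cells lysed; kidney frozen, then bead-homogenized. Hypotonic lysate (20 mM Tris pH 8, 5 mM EDTA) at 1 mg/mL (spleen) or 5 mg/mL (kidney) run in the ProCISE active-site ELISA. Background-subtracted, protein-normalized activity relative to vehicle animals; n = 3.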

The subject of data set [10] is Mus musculus. Briefly: In vivo inhibition of MECL-1 in Balb/c mouse splenocytes at 20 mg/kg, iv followed by dosing repeat on day 6, 8, 11, 13 and 15 and measured on 1 hr post last dose. In kind it is functional, organism-based. The method in brief: as §3
In data set [11] the test system is Mus musculus. Nature of the data set: In vivo inhibition of LMP7 in Balb/c mouse splenocytes at 20 mg/kg, iv followed by dosing repeat on day 6, 8, 11, 13 and 15 and co-treated with 5 mg/kg, iv KZR-504 and measured on 1 hr post last dose. Format: functional, organism-based. The method in brief:
as §3

The test system of data set [12] is Mus musculus. Nature of the data set: Antiarthritic activity in type 2 collagen antibody/LPS induced Balb/c mouse assessed as reduction in disease burden at 20 mg/kg, iv followed by dosing repeat on day 6, 8, 11, 13 and 15 and measured until day 18. Format: functional, organism-based. The procedure, abridged:
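CAIA in 7−8 week old female BALB/c mice on breeder chow. Induced with 1.75 mg of a 5-antibody anti-type II collagen cocktail iv on day 0, then 25 μg LPS ip on day 3. Dosed as single iv boluses in 10% (w/v) sulfobutyl ether−β-cyclodextrin/10 mM sodium citrate (pH 3.5); vehicle-treated group included.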

A short description of data set [13]: Toxicity in Balb/c mouse assessed as change in body weight at 20 mg/kg, iv followed by dosing repeat on day 6, 8, 11, 13 and 15 and measured until day 18. In kind it is organism-based. The note with it: in vivo.
Data set [14] has as its target T3, Proteasome subunit beta type-8 (Homo sapiens) (UniProt P28062).
T3 sequence (whole entry): T1 sequence (P28062 whole entry)
Nature of the data set: Inhibition of LMP7 in human PBMC at 125 nM by ELISA. The procedure, abridged:
as §2

Data set [15] deals with T4, Proteasome subunit beta type-10 (Homo sapiens) (UniProt P40306).
T4 sequence (whole entry): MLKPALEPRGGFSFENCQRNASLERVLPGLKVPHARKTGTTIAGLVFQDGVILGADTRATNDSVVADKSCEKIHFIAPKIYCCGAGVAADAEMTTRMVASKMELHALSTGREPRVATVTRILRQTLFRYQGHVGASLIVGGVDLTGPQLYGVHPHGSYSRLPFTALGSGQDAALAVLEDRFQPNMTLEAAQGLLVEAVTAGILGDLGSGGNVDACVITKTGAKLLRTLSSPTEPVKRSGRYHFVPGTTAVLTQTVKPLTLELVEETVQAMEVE
Nature of the data set: Inhibition of MECL1 in human PBMC at 125 nM by ELISA. The procedure, abridged:
as §2

The term IC50 denotes the concentration at which inhibition is half-maximal. A low value points to greater potency in that assay. In turn, `Cc1ccc(CC[C@H](NC(=O)[C@H](Cc2ccccc2)NC(=O)[C@H](CC(C)C)NC(=O)CN2CCCCCC2)C(=O)[C@@]2(C)CO2)cc1` gave an IC50 in [1] of 0.346 µM. In data set [2], the Ratio IC50 turned out to be 4. In addition, the result in data set [3], in [4] and in [6] was inactive. In addition, in data set [5], the inhibition entry is “Active”.

In [1], `COc1ccc([C@@H](O)[C@H](NC(=O)[C@H](C)NC(=O)CN2CCOCC2)C(=O)N[C@@H](CC2=CCCC2)C(=O)[C@@]2(C)CO2)cc1` [ZETOMIPZOMIB] returned a 50% inhibitory concentration (IC50) of 0.039 µM. Also, the outcome in data set [3] and in data set [4] was Active.

For `COc1ccc(C[C@H](NC(=O)[C@@H](C)NC(=O)[C@H]2CC[C@H](O)CC2)C(=O)N[C@@H](CC2=CCCC2)C(=O)[C@@]2(C)CO2)cc1`, the result in [7] and in [12] was inactive. Also, the outcome in data set [8] was Active. Also, the inhibition result in data set [9], in data set [10], in [11], in data set [14] and in data set [15] was “Active” each time. Also, the Activity entry in data set [13] is “Non-Toxic”.
